# Wnt act = activators of Wnt/beta-catenin signaling. activation, % at 9.35 µM. Wnt/beta-catenin reporter cell assay, activator, plate reader. hit rate 1.2% among 300,000; in the data active = activation above about 30%, passing the limit was not always enough; inconclusive = no clear call, values can overlap the other calls
# esBAF inh = SWI/SNF esBAF complex inhibition; mouse ES cells, Bmi1-luciferase knock-in reporter, 24 h; 100% = twice the neutral-well signal; reporter increase, % at 12.5 µM; hit rate 2% among 350,000; AID 602393; in the data active = activation above about 40%; inconclusive = no clear call, values can overlap the other calls;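 also: a rise in the Bmi1 reporter signal indicates esBAF inhibition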
# MITF TRPM1 HTS = increases MITF-driven TRPM1 promoter luciferase signal. activation, % at 12.5 µM. SK-MEL-5 TRPM1-promoter luciferase, 24 h; % of positive control, neutral wells = 0. hit rate 0.75% among 300,000. AID 588334;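 active = mean activation of at least 80% with every replicate also reaching 80%; inconclusive = mean reaches 80% but some replicate falls short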
# ERAP1 HTS inh = blocks human ERAP1 aminopeptidase activity | Q9NZ08 | inhibition, % at 10.7 µM | hit rate 0.15% among 340,000 | AID 652197 | recombinant ERAP1, Leu-AMC fluorescence, 60 min;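 active = mean replicate inhibition of at least 30%, or all replicates individually reaching that 30% level; inactive = mean below 30% and not every replicate reaching it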
# Cneo AK release = Cryptococcus neoformans lysis via adenylate kinase release | lysis activity, % at 15 µM | hit rate 0.2% among 360,000 | C. neoformans lysis, adenylate kinase release luminescence, 4 h; normalised: neutral wells 0, clomiphene wells 100;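 active = mean lysis activity across replicates of at least 80%, whatever share of replicates individually reach that level; inactive = mean lysis activity below 80%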
#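 Assay system: Cryptococcus neoformans yeast cells / Dosing: single-point compound dose / Timing: 4 h at 37 °C static, read 1 h later / Measured by: luminescence of released adenylate kinase using an AK detection reagent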
# Env fusion inh = inhibitors of HIV Env-mediated cell fusion; HeLa-JRFL Env/CEM21 cell fusion, luciferase; inhibition, % at 12.3 µM; hit rate 1.1% among 360,000; AID 651610;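 active = mean replicate inhibition score of at least 50 and every replicate individually at or above 50; inconclusive = only one of the two criteria met; inactive = mean below 50 and not all replicates reaching 50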
# Numbers stand for hits; - = inactive; ? = inconclusive; . = no result given; [ ] = remark or other dose. This is a sample that favours compounds with a hit; in the whole collection about 3.5% have one here.
SMILES,Wnt act,esBAF inh,MITF TRPM1 HTS,ERAP1 HTS inh,Cneo AK release,Env fusion inh
CC(/C=N/NC(=O)c1cccnc1)=C\c1ccccc1,34.5,-,-,-,.,-
O=C(C1CCCC1)N1CCCCN2[C@H](CO)[C@H](c3ccc(C#CC4CC4)cc3)[C@@H]2C1,.,.,.,-,-,.
COC(=O)Cc1csc(Nc2ccccc2Cl)n1,-,54,94,-,-,.
Cc1cccc(-n2c(O)c(C=NCc3ccccn3)c3ccccc3c2=O)c1,-,-,-,-,.,-
Cc1cc(=O)oc2c(CN3CCN(C)CC3)c(O)c(Cl)cc12,.,-,-,86.5,-,.
COc1ccc(NC(=O)N(C)C[C@H]2OCCCC[C@H](C)Oc3ccc(NC(=O)Nc4ccccc4)cc3C(=O)N([C@H](C)CO)C[C@@H]2C)cc1,.,-,.,-,-,-
C[C@@H]1CN([C@@H](C)CO)C(=O)Cc2cc(NC(=O)Nc3cccc4ccccc34)ccc2O[C@H]1CN(C)C(=O)Nc1ccc(C(F)(F)F)cc1,.,-,.,-,-,-
Clc1ccc(Cn2nnc(-c3ccc(CN4CCOCC4)cc3)n2)cc1,-,52,.,.,-,-
Cc1ccc(-c2nnc(SCC(C)C)n2C)cc1,60.9,54.5,-,.,-,-
COc1cccc(NC(=O)N2CC(=O)N3[C@H](CO)[C@@H](c4ccc(C5=CCCC5)cc4)[C@@H]3C2)c1,.,.,.,-,.,.
O=C(Cc1ccncc1)NCC[C@@H]1CC[C@H](NC(=O)Nc2ccc(Cl)cc2)[C@H](CO)O1,.,-,.,-,-,-
CCCNC(=O)C[C@@H]1C[C@@H]2c3cc(NC(=O)Cc4ccncc4)ccc3O[C@@H]2[C@@H](CO)O1,.,-,.,.,-,93.3[16.7 µM]
O=C(NC1CC1)c1sc2ccccc2c1Cl,-,47,-,-,-,-
COC(=O)c1cc(NC(=O)c2ccc(C)cc2)c(=O)oc1C,-,45,-,-,-,-
CCOc1ccc(N=c2scc(-c3ccccc3)n2CCO)cc1,-,45,-,-,-,.
COc1ccc(NC(=O)N(C)C[C@@H]2Oc3ccc(NC(=O)CCC(F)(F)F)cc3CC(=O)N([C@H](C)CO)C[C@@H]2C)cc1,.,-,.,-,-,-
O=C1CN(S(=O)(=O)c2ccccc2)C[C@@H]2[C@H](c3ccc(C#Cc4ccccc4)cc3)[C@H](CO)N12,.,.,.,-,.,.
C/C=C/c1ccc([C@H]2[C@@H](CO)N(C(C)=O)[C@H]2CNC(=O)CC2CC2)cc1,.,-,.,-,-,.
Cc1ccc(S(=O)(=O)/N=C(/NNC(=O)c2cccc(Cl)c2)c2ccccc2)cc1,-,-,-,-,-,-
CCOC(=O)c1oc2nc3c(cc2c1N)COC(C)(C)C3,49,-,-,.,-,-
Cc1ccsc1/C=N/Nc1ccc(C(=O)O)cc1,-,-,-,-,-,-
O=C(NCc1ccccc1)c1onc(CSc2ccc(F)cc2)c1C(=O)NCc1ccccc1,-,-,-,.,-,-
Oc1ccc(-c2nnc(SCC3CCCCC3)o2)cc1,52.8,?,.,.,-,-
CC(=O)Cn1nnc2sc(-c3ccccc3)cc2c1=O,-,.,89,-,.,-
CCOC(=O)CN1NC2(CCCCCC2)NC1=S,-,.,.,35.4,-,-
Oc1ccc(N=Nc2ccccc2C(F)(F)F)c2cccnc12,-,-,-,-,-,-
CC(=C/c1ccccc1)/C=N/n1c(-c2ccncc2)n[nH]c1=S,-,.,-,-,.,64

# Source: PubChem BioAssay (Broad Institute)
